This is an account of results in ChEMBL document CHEMBL5230177, “Inactivation of myostatin by photooxygenation using functionalized d-peptides” (RSC Med Chem, 2023).

In data set [1] the target is Growth/differentiation factor 8 (Homo sapiens) (UniProt O14793). Description: Photo-oxygenation of human recombinant Myostatin expressed in Escherichia coli cells assessed as oxygen adduct formation in myostatin peak fragment 79-90 at 3 uM measured after photoirradiation for 30 mins using LED by MALDI-TOF-MS analysis. In a few lines: (§1)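 Myostatin stock (8 μM in 1 mM HCl) diluted to 1 μM in 10 mM phosphate, pH 7.4. Functionalized peptide (final 3 μM) or methylene blue (final 1 μM) added. Irradiated 30 min with 730 nm LED (14 mW) at room temperature. Then 50 mM DTT reduction (37 °C, 0.5 h), Lys-C digestion (1/20 w/w, 37 °C, 2.5 h), ZipTip desalting, MALDI-TOF MS of fragments.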

Data set [2] shares this target. The data set can be described thus: Photo-oxygenation of human recombinant Myostatin expressed in Escherichia coli cells assessed as oxygen adduct formation in myostatin peak fragment 55-78 at 3 uM measured after photoirradiation for 30 mins using LED by MALDI-TOF-MS analysis. The gist of the method: as §1
For data set [3] the target is unchanged. Description: Photo-oxygenation of human recombinant Myostatin expressed in Escherichia coli cells assessed as oxygen adduct formation in myostatin peak fragment 40-54 at 3 uM measured after photoirradiation for 30 mins using LED by MALDI-TOF-MS analysis. In a few lines: as §1
In data set [4] the target is Amyloid-beta precursor protein (Homo sapiens) (UniProt P05067). The data set can be described thus: Photo-oxygenation of human Amyloid beta (1 to 42) assessed as oxygen adduct formation at 3 uM measured after photoirradiation for 30 mins using LED by MALDI-TOF-MS analysis. In a few lines:
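Aβ1-42 formed in situ from isopeptide stock (250 μM in 0.1% TFA, ultracentrifuged), diluted to 20 μM in 10 mM phosphate, pH 7.4. Functionalized peptide (final 3 μM) or methylene blue (final 1 μM) added. Irradiated with 730 nm LED (14 mW, 3–5 cm) at room temperature. Reduced with 50 mM DTT (37 °C, 0.5 h), Lys-C digested (1/20 w/w, 37 °C, 2.5 h), desalted, analysed by MALDI-TOF MS.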

Data set [5] addresses Growth/differentiation factor 8 (Homo sapiens) (UniProt O14793). Description: Photo-oxygenation mediated inactivation of human recombinant Myostatin expressed in Escherichia coli cells assessed as residual activity at 3 nM photoirradiated for 30 mins using LED followed by incubation with luciferase reporter transfected HEK293 cells for 4 hrs by luciferase reporter gene assay. As to conditions: time 4.5 hrs. The gist of the method:
(§2)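 Myostatin (1 μM in 10 mM phosphate, pH 7.4, with or without peptide) diluted in serum-free DMEM to 0.6 nM, irradiated at 730 nm for 30 min, then added to HEK293 cells. Cells were transfected 24 h with SBE-luc2P reporter plus TK-Renilla control, then held 8 h in serum/phenol red-free DMEM. Exposure 4 h, PBS wash, dual-luciferase read-out. Triplicate, mean ± s.d. (n = 3), Tukey's test.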

The target is the same in data set [6]. The data set can be described thus: Inactivation of human recombinant Myostatin expressed in Escherichia coli cells at 3 nM incubated with luciferase reporter transfected HEK293 cells for 4 hrs by luciferase reporter gene assay. In general terms: Reporter assays use an easily measured gene product as a stand-in for the process of interest.
For data set [7], the target named is T1, Growth/differentiation factor 8 (Homo sapiens, UniProt O14793).
T1 sequence (O14793 whole entry): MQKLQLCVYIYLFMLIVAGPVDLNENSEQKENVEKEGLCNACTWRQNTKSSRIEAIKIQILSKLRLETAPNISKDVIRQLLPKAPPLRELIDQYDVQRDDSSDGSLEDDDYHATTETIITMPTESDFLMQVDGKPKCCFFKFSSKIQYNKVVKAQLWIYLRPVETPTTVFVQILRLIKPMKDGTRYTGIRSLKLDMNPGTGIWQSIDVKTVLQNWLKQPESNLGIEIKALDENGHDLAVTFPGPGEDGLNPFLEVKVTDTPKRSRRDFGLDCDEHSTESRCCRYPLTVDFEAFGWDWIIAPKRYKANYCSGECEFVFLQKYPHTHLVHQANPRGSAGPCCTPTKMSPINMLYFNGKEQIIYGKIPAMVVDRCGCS
Description: Photo-oxygenation mediated inactivation of human recombinant Myostatin expressed in Escherichia coli cells photoirradiated for 30 mins using LED followed by incubation with luciferase reporter transfected HEK293 cells for 4 hrs by luciferase reporter gene assay. In a few lines:
as §2

The next data set concerns HEK293. Description: Phototoxicity against human HEK293 cells assessed as reduction in cell viability at 3 uM photoirradiated for 30 mins using LED followed by incubation with compound for 24 hrs by WST-1 assay. Type of data set: toxicity, cell-based. The settings on record: hek293, 24.5 h, time 1470 min. The gist of the method: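 HEK293 cells grown in DMEM with 10% FBS and non-essential amino acids at 37 °C, 5% CO2, seeded 2.0×10^4 cells/well. After 48 h, medium switched to serum- and phenol red-free DMEM containing 3 μM peptide or methylene blue. Cells irradiated with LED (λmax 730 nm, 30 min), then incubated 24 h. Viability read by WST-1; Student's t-test.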
On the technique in general: Tetrazolium assays rely on reduction of a dye to a coloured formazan, in cell work by metabolically active cells.

For another data set, the system named is trypsin (Sus scrofa). The data set can be described thus: Stability of the compound assessed as trypsin (porcine pancreas)-mediated drug degradation at 100 uM measured after 3 hrs by MALDI-TOF-MS analysis.
In data set [8] the test system is chymotrypsin (Bos taurus). Description: Stability of the compound assessed as chymotrypsin (bovine pancreas)-mediated drug degradation at 100 uM measured after 3 hrs by MALDI-TOF-MS analysis.

Activity calls are given as the source filed them. The calls are words filed in the database; no cut-off is given here.

Chain of Amyloid-beta precursor protein (Homo sapiens) (P05067 whole entry): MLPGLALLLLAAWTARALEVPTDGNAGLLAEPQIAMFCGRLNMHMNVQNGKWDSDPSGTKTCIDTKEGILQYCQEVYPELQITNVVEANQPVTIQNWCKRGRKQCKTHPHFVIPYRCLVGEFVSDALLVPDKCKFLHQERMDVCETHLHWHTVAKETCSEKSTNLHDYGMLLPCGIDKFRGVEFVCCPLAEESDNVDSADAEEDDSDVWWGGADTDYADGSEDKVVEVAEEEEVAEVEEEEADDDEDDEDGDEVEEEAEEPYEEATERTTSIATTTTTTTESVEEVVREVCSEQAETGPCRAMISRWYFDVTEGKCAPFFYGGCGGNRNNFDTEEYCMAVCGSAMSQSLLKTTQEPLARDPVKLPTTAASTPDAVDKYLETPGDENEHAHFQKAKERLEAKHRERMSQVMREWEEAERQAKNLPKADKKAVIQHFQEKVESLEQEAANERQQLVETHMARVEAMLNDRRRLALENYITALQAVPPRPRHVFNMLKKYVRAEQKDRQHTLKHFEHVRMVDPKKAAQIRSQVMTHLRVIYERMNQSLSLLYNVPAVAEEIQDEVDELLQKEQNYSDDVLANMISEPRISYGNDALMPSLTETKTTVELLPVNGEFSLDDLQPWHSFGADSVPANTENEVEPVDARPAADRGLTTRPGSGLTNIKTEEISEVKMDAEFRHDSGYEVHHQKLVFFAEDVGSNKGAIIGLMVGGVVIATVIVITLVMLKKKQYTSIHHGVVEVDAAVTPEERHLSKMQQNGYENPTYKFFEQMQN

Turning to `CC[C@@H](C)[C@@H](NC(=O)[C@@H](CCCNC(=N)N)NC(=O)[C@@H](CCc1ccccc1)NC(=O)[C@H](NC(=O)[C@@H](CCCCN)NC(=O)[C@H](NC(=O)[C@@H](CCCNC(=N)N)NC(=O)[C@H](NC(=O)[C@@H](Cc1ccc2ccccc2c1)NC(=O)[C@@H](CCCNC(=N)N)NC(=O)[C@@H](CCCCN)NC(=O)[C@H](NC(=O)[C@@H](CCCNC(=N)N)NC(=O)[C@@H](CC(C)C)NC(=O)CCc1cn(CCN2CCCc3cc(/C=C/C4=C(Br)C(/C=C/c5cc6c7c(c5)CCCN7CCC6)=[O+][B-](F)(C(F)(F)F)O4)ccc32)nn1)C1CCCCC1)[C@H](C)CC)C1CCCCC1)[C@H](C)CC)C(=O)N[C@H](Cc1ccc(O)cc1)C(=O)N[C@H](CCc1ccccc1)C(N)=O` (stereo not given in full), the result in data set [1] and in [2] was Active. The outcome in [3] and in data set [4] was inactive. The results for the Activity (in data set [5]; in the data set on HEK293) were 41% and “Non-Toxic”, respectively. Moreover, in data set [6], the inhibition entry is “inactive”. The IC50 (in general, the concentration that inhibits the measured activity by half) in data set [7] came out at 0.89 nM. The Stability entry (in the data set on trypsin (Sus scrofa); in data set [8]) was “Stable” in each case.
